Data taken from ChEMBL document CHEMBL1914422, “Activation of the c-Jun N-terminal kinase/activating transcription factor 3 (ATF3) pathway characterizes effective arylated diazeniumdiolate-based nitric oxide-releasing anticancer prodrugs” (J Med Chem, 2011).
Activity calls are given as the source filed them. No cut-off for these calls is given here.

How the values were obtained:
[1] = Activation of JNK phosphorylation at Thr183 and Tyr185 in human NCI-H1703 cells at 1 uM within 30 mins by Western blot analysis; type: cell-based
[2] = Chemical stability of the compound in aqueous phosphate buffered saline assessed as half life at pH 7.4 in presence of 4 mM glutathione; type: physicochemical; conditions: gsh
NCI-H441 = test: Antiproliferative activity against human NCI-H441 cells after 72 hrs by MTT assay; type: functional, cell-based; conditions: NCI-H441, 72 h
Outline: (§1)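 Compounds (10 mM DMSO stocks, final DMSO ≤0.1%) added at increasing concentrations in PBS, incubated 72 h at 37 °C. MTT read-out, six repeats per concentration, at least two independent experiments.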

[3] = Antiproliferative activity against human NCI-H1373 cells after 72 hrs by MTT assay; type: functional, cell-based; conditions: NCI-H1373, 72 h; outline: as §1
NCI-H1703 = test: Antiproliferative activity against human NCI-H1703 cells after 72 hrs by MTT assay; type: functional, cell-based; conditions: NCI-H1703, 72 h; outline: as §1
[4] = Antiproliferative activity against human NCI-H1944 cells after 72 hrs by MTT assay; type: functional, cell-based; conditions: NCI-H1944, 72 h; outline: as §1
NCI-H2122 = test: Antiproliferative activity against human NCI-H2122 cells after 72 hrs by MTT assay; type: functional, cell-based; conditions: NCI-H2122, 72 h; outline: as §1

Row | SMILES | Activity [1] | t1/2 [2] [min] | IC50 (NCI-H441) [µM] | IC50 [3] [µM] | IC50 (NCI-H1703) [µM] | IC50 [4] [µM] | IC50 (NCI-H2122) [µM]
1 | CCOC(=O)N1CCN(/[N+]([O-])=N/Oc2cc(OC)c([N+](=O)[O-])cc2[N+](=O)[O-])CC1 | inactive | 38.6 | 2.5 | 2.1 | 1.57 | > 10 | 5.78
2 | CCOC(=O)N1CCCN(/[N+]([O-])=N/Oc2cc(OC)c([N+](=O)[O-])cc2[N+](=O)[O-])CC1 | inactive | 59.6 | 3.15 | 3.08 | 1.82 | > 10 | 10
